Our source for the cytotoxicity values is ChEMBL document CHEMBL4513216, “Probing the Open Global Health Chemical Diversity Library for Multistage-Active Starting Points for Next-Generation Antimalarials” (ACS Infect Dis, 2020).

The data set is described as follows: Toxicity liver stage against HepG2, at 10uM. The class given is cell-based. The arrangement: test concentration 10 uM, cell line HepG2-A16-CD81EGFP. To be noted: human, HepG2-A16-CD81EGFP cells; read-out: INHIBITION
In outline: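 Uninfected HepG2-A16-CD81EGFP cells, 3 × 10^3 per well, 1536-well, plated on prespotted compound at 10 μM final, parasite-free screening media added to match infected plates; puromycin 10 μM positive, DMSO 0.5% negative; run in parallel with 48 h PbLuc assay at 37 °C, 5% CO2; viability by CellTiter-Glo luminescence, normalized to controls.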
Turning to `COc1ccc(Cn2c(C3CCNCC3)cc3cccnc32)cc1`, the cytotoxicity at 10 µM was -4.45%. Consider `Cc1c[nH]nc1C1CCCN1Cc1nccn1C` (configuration not stated), for which the cytotoxicity at 10 µM is -3.34%. With `Cc1ccc(N2CCCC(NCCCS(C)(=O)=O)C2)nn1` (configuration not stated) the figure was 0.833%; with `NC1(c2nc(C(F)(F)F)cc(=O)[nH]2)CCCCC1`, 11%. `O=c1n(Cc2ccc(F)cc2)nc2ncccn12`: the cytotoxicity at 10 µM is -8.18%. For the molecule `Cn1c(Cn2ccnc2)nnc1C1CCN(C(=O)c2cccnc2)CC1`, the cytotoxicity at 10 µM was -96.4%. As to `O=C(c1ccno1)N1CCN2C(=O)N(Cc3ccc(F)cc3)C[C@H]2C1`, the cytotoxicity at 10 µM was -5.96%. On to `COc1cccc(CN(C)C(C)c2ccon2)c1OCCn1ccnc1` (configuration not stated), for which the cytotoxicity at 10 µM was -5.17%. With `CCC(CO)N(Cc1ccccn1)C(=O)c1cccc(C#N)c1` (configuration not stated) the figure was -3.67%; with `CC(C)n1ccc2ccc(C(=O)NC3CN4CCC3CC4)cc21` (configuration not stated), -57.4%; with `CN1Cc2ccccc2CC2(CCN(CCO)CC2)C1=O`, -6.58%. Regarding `CSCCC(NC(N)=O)C(=O)NCc1ccc(-n2cccn2)cc1` (configuration not stated), the cytotoxicity at 10 µM came out at 18%. Take `Cc1nc(N2CCN(C(=O)c3ccccc3)CC2)cc(-n2ccnc2)n1`: the cytotoxicity at 10 µM is 0.0237%. As for `CC(=O)N1CC(=O)N(c2ccccc2)CC12CCN(CC1CC1)C2` (configuration not stated), the cytotoxicity at 10 µM was 4.45%. Turning to `Cc1nonc1CN(C)CC1(O)CCCN(CCC2CCCCC2)C1=O` (configuration not stated), the cytotoxicity at 10 µM amounted to 49.4%. As for `Cc1cc(C)nc(Nc2cccc(C3CCCN(CCO)C3)n2)n1` (configuration not stated), the cytotoxicity at 10 µM was -12.9%. In the case of `CC1(C)CNC(=O)c2nc(C3CCCN(C(=O)C4CC4)C3)[nH]c2C1` (configuration not stated), the cytotoxicity at 10 µM turned out to be 3.74%. Take `O=C(O)c1ccn(-c2ccccc2NS(=O)(=O)c2cccc(F)c2)n1`: the cytotoxicity at 10 µM is -18.6%. Consider `c1c(CN2CCCC2)nc2n1CCN(C1CCOCC1)C2`, for which the cytotoxicity at 10 µM was 0.641%. For the molecule `CCC(C)NC(=O)c1sccc1-n1cnnn1` (configuration not stated), the cytotoxicity at 10 µM worked out at 5.45%. With `Cc1cc(CN2CCN(C(C)C(=O)NCc3cccs3)CC2)no1` (configuration not stated) the figure was -0.335%.

Regarding `COc1cccc(SCCCn2cnc3c(N)ncnc32)c1`, the cytotoxicity at 10 µM was 11.7%. For `CS(=O)(=O)NC(=O)c1cnc2c(cnn2C2CCCC2)c1` the value was 8.18%. For `CC(NC(=O)NCC1(N2CCCCC2)CCCCC1)c1nncn1C` (configuration not stated) the value was -9.78%. `CN(Cc1cccnc1)CC1CN(C(=O)C2CC2)Cc2nccn2C1` (configuration not stated): the cytotoxicity at 10 µM was -79.8%. In the case of `O=C(CCN1CCCN(c2nccs2)CC1)NCC1CCCCC1`, the cytotoxicity at 10 µM was -5.1%. As for `NCCn1nc(C2CCN(Cc3ccc(Cl)c(Cl)c3)C2)c2nccnc21` (configuration not stated), the cytotoxicity at 10 µM came out at 27.7%.

As for `Cc1cnc(C)c(N2CCC3(CCCN(C4CCOCC4)C3=O)C2)n1` (configuration not stated), the cytotoxicity at 10 µM was -124%. For the molecule `NC1(CN2CCCCC2)CCCCC1`, the cytotoxicity at 10 µM was found to be 1.46%. As for `Cn1cc(CN2CC3(CCN(Cc4ccsc4)C3)C2)cn1`, the cytotoxicity at 10 µM is -0.182%. `Cc1nc(C)n(CC2CCCN(Cc3ccccc3C#N)C2)n1` (configuration not stated): the cytotoxicity at 10 µM is -16.4%.

On to `Cc1[nH]ncc1C(=O)N1CCCC(n2cncn2)C1` (configuration not stated), for which the cytotoxicity at 10 µM was determined as 7.75%. In the case of `O=c1c2cccc(Cl)c2ncn1C1CCNC1` (configuration not stated), the cytotoxicity at 10 µM was -41.2%. With `CCS(=O)(=O)N1CCN(CCOC)c2ncccc2C1` the figure was 4.37%; with `CN1C(=O)CC(c2cnn(C)c2)C12CCN(CC1CCOCC1)CC2` (configuration not stated), -3.19%. Consider `CC(C)CC(C)(CNC(=O)c1cnccn1)NC(=O)c1cnccn1` (configuration not stated), for which the cytotoxicity at 10 µM is -2.71%. With `O=C(c1cccnc1)N1C[C@@H]2CN(CCN3CCCC3)C(=O)[C@@H]2C1` the figure was -113%. In the case of `CC(C)c1ccc(CCC(=O)N(C)C2CCN(C)C2=O)cc1` (configuration not stated), the cytotoxicity at 10 µM is -7.79%.

Consider `CC[C@H](C)Nc1ncc(-c2cccc(NC(=O)CNC)c2)cn1`, for which the cytotoxicity at 10 µM was -4.97%.

Turning to `O=C(N1CCCCC1)N1CCCC(c2ncncc2-c2ccncc2)C1` (configuration not stated), the cytotoxicity at 10 µM was -32.1%. For the molecule `COc1ccc2c(c1)OCC(CNC1CCc3ncnn3C1)=C2` (configuration not stated), the cytotoxicity at 10 µM came to 4.4%. With `Cn1nccc1C(=O)N1CCC(n2cc(-c3ccsc3)nn2)CC1`, the cytotoxicity at 10 µM is -3.44%.

On to `CSCc1nc(CCNC(=O)c2cnn(C(C)C)c2)cs1`, for which the cytotoxicity at 10 µM was -7.91%.

Take `Cc1nc(NC(=O)COCC(F)(F)F)ccc1Br`: the cytotoxicity at 10 µM worked out at 9.44%.

Regarding `CCCNC(=O)c1ccc(S(=O)(=O)NCC2(O)CCCNC2)cc1` (configuration not stated), the cytotoxicity at 10 µM is -48.3%. As to `Cc1cc(=O)[nH]c(=O)n1Cc1ncc(-c2ccccc2C(=O)O)s1`, the cytotoxicity at 10 µM stood at 2.71%. Regarding `CC(=O)c1c(F)cccc1NCC(O)C(C)(C)C` (configuration not stated), the cytotoxicity at 10 µM is 18.7%. Consider `CCNC(=O)[C@@H]1CCCN1C(=O)c1cccc(CCC(C)(C)O)c1`, for which the cytotoxicity at 10 µM is 9.91%. Regarding `CCc1ncc(C(=O)N2CCN(c3cnn(C)c(=O)c3)CC2)cn1`, the cytotoxicity at 10 µM was -8.3%. Turning to `CO[C@H]1CCN(c2nnc(C)s2)C[C@@H]1Cc1ccccc1`, the cytotoxicity at 10 µM came to 11.8%. Consider `O=C(c1onc2ccccc12)N1CCC2(CCCNC2)C1` (configuration not stated), for which the cytotoxicity at 10 µM was -1.05%. For `COCCN(C)C[C@@H]1CN(C(=O)c2ccc(O)c(C)c2)C[C@@H]1CO`, the cytotoxicity at 10 µM was -11.8%.

As for `Cc1nn(C)c(C)c1C1CCCN1C(=O)c1ccc2c(c1)OCCO2` (configuration not stated), the cytotoxicity at 10 µM is -10.6%. For the molecule `O=C1CC2(CCN(Cc3ncc[nH]3)CC2)CN1Cc1ccc(Cl)cc1`, the cytotoxicity at 10 µM is 5.85%. With `CC(C)(C)c1n[nH]c(C2CN(C(=O)c3csnn3)CCO2)n1` (configuration not stated) the figure was -2.44%; with `CCC(=O)N1CCCN(c2cncc(-n3nc(C)cc3C)n2)CC1`, -8.44%; with `Cc1cccc(OCCNC(=O)Cn2ccc(C)cc2=O)c1`, -1.63%. For `CCOc1ncccc1NC(=O)NCC(O)c1ccc(OC)cc1` (configuration not stated) the value was -16.6%; for `COc1ccc2c(c1)CC(C(=O)N(C)CCCc1cnn(C)c1)CO2` (configuration not stated), -7.55%; for `Cc1nccc(-c2cccc(-c3ccn(CC4CCNC4)n3)c2)n1` (configuration not stated), 10.7%. On to `CCC(CC)CS(=O)(=O)NC(=O)C1CCCC1`, for which the cytotoxicity at 10 µM was -13.3%. On to `COc1cc(NCCNC(=O)c2ccc3[nH]ccc3c2)cc(OC)c1`, for which the cytotoxicity at 10 µM was 6.44%. Regarding `CCCc1ccc(C(=O)N2CCn3c(nnc3C(C)C)C2)cc1`, the cytotoxicity at 10 µM worked out at 9.83%. For `O=C(N1CCCC(n2cncn2)C1)C1(c2cccc(F)c2)CCC1` (configuration not stated) the value was 0.322%; for `O=C(NCc1ccccc1Cn1cncn1)C1CC1`, -11.3%; for `COc1ncc(NS(=O)(=O)c2ccc(F)c(F)c2)c(OC)n1`, -7.76%. With `CN(C)C(=O)c1nc2c(s1)CCN(C(=O)c1ccc(Cl)cc1)CC2`, the cytotoxicity at 10 µM is -14.2%. On to `COCCC(=O)N1CCC(Nc2ncc(Br)cn2)CC1`, for which the cytotoxicity at 10 µM is -2.46%. As to `Cc1ccncc1-n1cc(CCO)cn1`, the cytotoxicity at 10 µM is -2.51%. In the case of `Cc1nn(C)c(Cl)c1C1CCCN1C(=O)c1ccc(C(N)=O)cn1` (configuration not stated), the cytotoxicity at 10 µM was -32%. In the case of `CCc1nnc2n1CCN(C(=O)c1ccc3cc[nH]c3c1)C2`, the cytotoxicity at 10 µM was -6.43%. For `O=C(NCCn1ccnc1)N1CCCC1c1ccc2c(c1)OCCO2` (configuration not stated), the cytotoxicity at 10 µM is -8.16%.
